The target in assay [1] is Bone morphogenetic protein receptor type-1A (Homo sapiens) (UniProt P36894). The assay is described as follows: Binding affinity to BMPR1A assessed as percentage of kinase remaining bound to the bead at 1 uM by T7 phage display based binding assay. Summed up:
(§1)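 Competition binding assay run by a contract lab. Each kinase was expressed as a fusion to T7 phage, full-length for small kinases and catalytic domain for large ones. Phage were mixed with an immobilized known kinase inhibitor on streptavidin magnetic beads and with test compound at a single 1 μM. Kinase/phage still bound to the beads was quantified by qPCR and expressed as % of DMSO control.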

The target of assay [2] is Fibroblast growth factor receptor 1 (Homo sapiens) (UniProt P11362). The assay is described as follows: Inhibition of FGF-R1 assessed as remaining enzyme activity at 1 uM relative to DMSO. Summed up: (§2)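 Dundee kinase panel, radiometric: [γ-33P]ATP (800 cpm/pmol) at 5, 20 or 50 μM, at or below each kinase's ATP Km; 10 mM magnesium acetate; robotic, room temperature, 30 min. Reactions started with MgATP, stopped with orthophosphoric acid, spotted onto P81 filters. Inhibitor tested at a single concentration; mean % activity of duplicates relative to DMSO control.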
Chain of Fibroblast growth factor receptor 1 (Homo sapiens) (P11362 22-822 limits assumed): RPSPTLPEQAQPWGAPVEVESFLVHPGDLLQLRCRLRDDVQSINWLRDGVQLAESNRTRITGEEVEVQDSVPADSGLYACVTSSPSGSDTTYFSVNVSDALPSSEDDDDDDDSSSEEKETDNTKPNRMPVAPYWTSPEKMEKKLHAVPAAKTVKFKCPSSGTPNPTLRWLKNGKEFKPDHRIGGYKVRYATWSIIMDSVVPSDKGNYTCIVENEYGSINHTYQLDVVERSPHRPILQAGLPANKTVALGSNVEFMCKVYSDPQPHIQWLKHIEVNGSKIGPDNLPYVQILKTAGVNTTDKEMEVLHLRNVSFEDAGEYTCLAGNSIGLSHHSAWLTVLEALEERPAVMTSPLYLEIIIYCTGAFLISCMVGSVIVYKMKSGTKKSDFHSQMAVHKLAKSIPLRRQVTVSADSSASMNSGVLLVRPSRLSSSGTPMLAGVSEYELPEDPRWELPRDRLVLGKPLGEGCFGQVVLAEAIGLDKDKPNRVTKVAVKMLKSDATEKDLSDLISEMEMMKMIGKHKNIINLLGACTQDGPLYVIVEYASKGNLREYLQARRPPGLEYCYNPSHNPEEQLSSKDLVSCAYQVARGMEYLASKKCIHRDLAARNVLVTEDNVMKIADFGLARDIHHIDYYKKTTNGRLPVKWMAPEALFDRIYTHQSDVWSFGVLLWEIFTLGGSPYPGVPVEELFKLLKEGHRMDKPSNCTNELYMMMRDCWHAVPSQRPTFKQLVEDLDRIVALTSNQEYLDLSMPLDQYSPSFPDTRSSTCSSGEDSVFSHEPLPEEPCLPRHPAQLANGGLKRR

In assay [3] the target is Platelet-derived growth factor receptor beta (Homo sapiens) (UniProt P09619). Kind of assay: Binding affinity to PDGFRB assessed as percentage of kinase remaining bound to the bead at 1 uM by T7 phage display based binding assay. The method, boiled down: as §1
Chain of Platelet-derived growth factor receptor beta (Homo sapiens) (P09619 whole entry): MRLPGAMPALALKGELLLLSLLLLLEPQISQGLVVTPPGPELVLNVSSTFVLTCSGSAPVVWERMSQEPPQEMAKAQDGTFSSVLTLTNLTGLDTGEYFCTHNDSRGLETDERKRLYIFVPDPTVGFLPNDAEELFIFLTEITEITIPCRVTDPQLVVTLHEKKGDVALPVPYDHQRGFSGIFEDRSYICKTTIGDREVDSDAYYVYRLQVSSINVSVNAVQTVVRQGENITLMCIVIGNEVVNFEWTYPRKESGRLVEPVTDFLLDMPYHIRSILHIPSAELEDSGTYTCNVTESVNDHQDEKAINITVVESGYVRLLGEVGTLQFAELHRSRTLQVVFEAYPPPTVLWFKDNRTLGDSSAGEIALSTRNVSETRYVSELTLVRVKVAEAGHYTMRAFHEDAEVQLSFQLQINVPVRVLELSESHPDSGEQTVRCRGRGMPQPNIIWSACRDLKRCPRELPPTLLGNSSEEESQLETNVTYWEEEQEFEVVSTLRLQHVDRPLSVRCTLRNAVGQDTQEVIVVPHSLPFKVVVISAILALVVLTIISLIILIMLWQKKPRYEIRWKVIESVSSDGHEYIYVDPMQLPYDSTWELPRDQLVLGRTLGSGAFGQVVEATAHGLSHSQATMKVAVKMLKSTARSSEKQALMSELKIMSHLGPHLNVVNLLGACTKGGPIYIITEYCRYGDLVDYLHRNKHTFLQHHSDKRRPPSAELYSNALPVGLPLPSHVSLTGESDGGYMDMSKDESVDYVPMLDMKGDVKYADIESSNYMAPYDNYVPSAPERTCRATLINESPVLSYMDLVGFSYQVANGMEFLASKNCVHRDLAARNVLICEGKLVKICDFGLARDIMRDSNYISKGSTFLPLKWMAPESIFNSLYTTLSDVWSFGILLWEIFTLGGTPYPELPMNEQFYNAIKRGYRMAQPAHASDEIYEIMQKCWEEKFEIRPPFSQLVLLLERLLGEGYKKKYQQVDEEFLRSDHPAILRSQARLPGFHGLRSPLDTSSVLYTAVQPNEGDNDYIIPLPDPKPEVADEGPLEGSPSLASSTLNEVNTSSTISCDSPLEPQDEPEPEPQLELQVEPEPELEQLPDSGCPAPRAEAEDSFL
Assay [4] addresses Fibroblast growth factor receptor 3 (Homo sapiens) (UniProt P22607). The assay is described as follows: Binding affinity to FGFR3 assessed as percentage of kinase remaining bound to the bead at 1 uM by T7 phage display based binding assay. The method, boiled down: as §1
Assay [5] deals with Dual specificity mitogen-activated protein kinase kinase 1 (Homo sapiens) (UniProt Q02750). The assay is described as follows: Inhibition of MKK1 assessed as remaining enzyme activity at 1 uM relative to DMSO. The method, boiled down:
(§3)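 Radiometric kinase assay run robotically at room temperature for 30 min. Contained 10 mM magnesium acetate and [γ-33P]ATP (800 cpm/pmol) at 5, 20 or 50 μM, chosen per kinase to be at or below its ATP Km. Reactions were started with MgATP, stopped with orthophosphoric acid and spotted onto P81 filters. Result is mean % activity of duplicates at one inhibitor concentration versus DMSO control.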

Assay [6] concerns the target Mitogen-activated protein kinase 8 (Homo sapiens) (UniProt P45983). The assay is described as follows: Inhibition of JNK1 assessed as remaining enzyme activity at 1 uM relative to DMSO. Summed up: (§4)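 Radiometric kinase assay run robotically at room temperature for 30 min, linear in time and enzyme. Conditions: 10 mM magnesium acetate, [γ-33P]ATP (800 cpm/pmol) at 5, 20 or 50 μM per kinase, at or below its ATP Km. Started with MgATP and stopped with orthophosphoric acid, then spotted on P81 filters. Reported as mean % activity of duplicates versus DMSO controls.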

Assay [7] deals with Dual specificity tyrosine-phosphorylation-regulated kinase 3 (Homo sapiens) (UniProt O43781). Kind of assay: Inhibition of DYRK3 assessed as remaining enzyme activity at 1 uM relative to DMSO. The method, boiled down: as §4
Chain of Dual specificity tyrosine-phosphorylation-regulated kinase 3 (Homo sapiens) (O43781 whole entry, canonical isoform): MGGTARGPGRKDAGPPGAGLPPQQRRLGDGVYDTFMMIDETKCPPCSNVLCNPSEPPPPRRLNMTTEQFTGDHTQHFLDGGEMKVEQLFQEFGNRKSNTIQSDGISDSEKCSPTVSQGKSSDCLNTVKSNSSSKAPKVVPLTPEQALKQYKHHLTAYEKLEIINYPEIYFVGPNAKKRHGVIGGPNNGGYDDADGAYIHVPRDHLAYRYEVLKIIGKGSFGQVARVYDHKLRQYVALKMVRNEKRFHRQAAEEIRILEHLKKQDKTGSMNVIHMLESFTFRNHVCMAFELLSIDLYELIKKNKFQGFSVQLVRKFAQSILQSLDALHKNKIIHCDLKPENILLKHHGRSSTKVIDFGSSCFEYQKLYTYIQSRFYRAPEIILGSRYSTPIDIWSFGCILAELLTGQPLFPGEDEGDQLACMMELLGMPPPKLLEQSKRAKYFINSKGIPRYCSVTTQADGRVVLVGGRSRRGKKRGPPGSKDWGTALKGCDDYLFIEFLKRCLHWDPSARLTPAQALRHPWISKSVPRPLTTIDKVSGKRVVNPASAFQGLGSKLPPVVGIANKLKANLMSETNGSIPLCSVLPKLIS
The target of assay [8] is Casein kinase I isoform alpha (Homo sapiens) (UniProt P48729). The assay is described as follows: Inhibition of CK1 assessed as remaining enzyme activity at 1 uM relative to DMSO. Summed up:
as §4

In assay [9] the target is Serine/threonine-protein kinase STK11 (Homo sapiens) (UniProt Q15831). The assay is described as follows: Inhibition of LKB1 assessed as remaining enzyme activity at 1 uM relative to DMSO. The method, boiled down:
as §2

Assay [10] concerns the target Vascular endothelial growth factor receptor 3 (Homo sapiens) (UniProt P35916). The assay is described as follows: Binding affinity to FLT4 assessed as percentage of kinase remaining bound to the bead at 1 uM by T7 phage display based binding assay. Summed up: (§5)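 Kinases expressed as T7 phage fusions (full-length for small kinases, catalytic domain for large). Phage mixed with an immobilized known kinase inhibitor on streptavidin magnetic beads plus test compound at a single 1 μM concentration. Ligand displacement from the ATP site was read by quantitative PCR as % kinase/phage still bead-bound versus DMSO control. Human kinases.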

Assay [11] deals with Epidermal growth factor receptor (Homo sapiens) (UniProt P00533). The assay is described as follows: Binding affinity to EGFR assessed as percentage of kinase remaining bound to the bead at 1 uM by T7 phage display based binding assay. The method, boiled down:
as §5

For assay [12], the target named is Mitogen-activated protein kinase kinase kinase 11 (Homo sapiens) (UniProt Q16584). Kind of assay: Inhibition of MLK3 assessed as remaining enzyme activity at 1 uM relative to DMSO. The method, boiled down:
as §3

Assay [13] concerns the target Serine/threonine-protein kinase Chk1 (Homo sapiens) (UniProt O14757). The assay is described as follows: Inhibition of CHK1 assessed as remaining enzyme activity at 1 uM relative to DMSO. Summed up: as §4
In assay [14] the target is Ribosomal protein S6 kinase alpha-3 (Homo sapiens) (UniProt P51812). Kind of assay: Inhibition of RSK2 assessed as remaining enzyme activity at 1 uM relative to DMSO.
In assay [15] the target is TGF-beta receptor type-1 (Homo sapiens) (UniProt P36897). The assay is described as follows: Binding affinity to TGFBR1 assessed as percentage of kinase remaining bound to the bead at 1 uM by T7 phage display based binding assay. The method, boiled down:
as §1

Assay [16] has as its target SRSF protein kinase 1 (Homo sapiens) (UniProt Q96SB4). Kind of assay: Inhibition of SRPK1 assessed as remaining enzyme activity at 1 uM relative to DMSO.
Assay [17] has as its target Tyrosine-protein kinase BTK (Homo sapiens) (UniProt Q06187). The assay is described as follows: Inhibition of BTK assessed as remaining enzyme activity at 3 uM relative to DMSO. The method, boiled down:
as §2

Assay [18] addresses Serine/threonine-protein kinase Sgk1 (Homo sapiens) (UniProt O00141). Kind of assay: Inhibition of SGK1 assessed as remaining enzyme activity at 3 uM relative to DMSO.
In assay [19] the target is Serine/threonine-protein kinase Chk1 (Homo sapiens) (UniProt O14757). The assay is described as follows: Inhibition of CHK1 assessed as remaining enzyme activity at 3 uM relative to DMSO. The method, boiled down: as §2
Chain of Serine/threonine-protein kinase Chk1 (Homo sapiens) (O14757 whole entry): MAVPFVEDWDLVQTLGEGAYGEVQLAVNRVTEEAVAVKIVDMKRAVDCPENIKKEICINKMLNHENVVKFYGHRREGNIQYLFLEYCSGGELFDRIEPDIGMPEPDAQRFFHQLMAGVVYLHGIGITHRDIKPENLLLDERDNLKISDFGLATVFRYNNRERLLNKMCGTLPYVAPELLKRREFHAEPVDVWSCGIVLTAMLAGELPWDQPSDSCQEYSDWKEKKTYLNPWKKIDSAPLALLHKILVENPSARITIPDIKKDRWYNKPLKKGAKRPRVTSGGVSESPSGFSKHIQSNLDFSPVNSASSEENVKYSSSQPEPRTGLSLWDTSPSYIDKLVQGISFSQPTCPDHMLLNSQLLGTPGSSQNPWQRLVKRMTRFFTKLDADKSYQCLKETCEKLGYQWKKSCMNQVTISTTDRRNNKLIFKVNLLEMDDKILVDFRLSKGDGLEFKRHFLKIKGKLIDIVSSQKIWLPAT
Assay [20] addresses Tyrosine-protein kinase SYK (Homo sapiens) (UniProt P43405). The assay is described as follows: Inhibition of SYK assessed as remaining enzyme activity at 3 uM relative to DMSO.
Assay [21] addresses Mitogen-activated protein kinase kinase kinase kinase 2 (Homo sapiens) (UniProt Q12851). The assay is described as follows: Inhibition of GCK assessed as remaining enzyme activity at 3 uM relative to DMSO. Summed up: as §2
The target in assay [22] is 3-phosphoinositide-dependent protein kinase 1 (Homo sapiens) (UniProt O15530). The assay is described as follows: Inhibition of PDK1 assessed as remaining enzyme activity at 3 uM relative to DMSO.
In assay [23] the target is RAC-alpha serine/threonine-protein kinase (Homo sapiens) (UniProt P31749). The assay is described as follows: Inhibition of PKBalpha assessed as remaining enzyme activity at 3 uM relative to DMSO. The method, boiled down: as §3
Assay [24] is described as follows: Inhibition of VEG-FR assessed as remaining enzyme activity at 3 uM relative to DMSO.
In assay [25] the target is Protein kinase C alpha type (Homo sapiens) (UniProt P17252). Kind of assay: Inhibition of PKCalpha assessed as remaining enzyme activity at 3 uM relative to DMSO.
For assay [26], the target named is MAP kinase-interacting serine/threonine-protein kinase 1 (Homo sapiens) (UniProt Q9BUB5). Kind of assay: Inhibition of MNK1 assessed as remaining enzyme activity at 3 uM relative to DMSO. Summed up: as §3
In assay [27] the target is MAP kinase-activated protein kinase 2 (Homo sapiens) (UniProt P49137). The assay is described as follows: Inhibition of MAPKAPK2 assessed as remaining enzyme activity at 3 uM relative to DMSO. The method, boiled down:
as §3

Two compounds from ChEMBL document CHEMBL1154183, “Structure-based optimization of potent and selective inhibitors of the tyrosine kinase erythropoietin producing human hepatocellular carcinoma receptor B4 (EphB4)” (J Med Chem, 2009) can be followed below.

Chain of TGF-beta receptor type-1 (Homo sapiens) (P36897 whole entry): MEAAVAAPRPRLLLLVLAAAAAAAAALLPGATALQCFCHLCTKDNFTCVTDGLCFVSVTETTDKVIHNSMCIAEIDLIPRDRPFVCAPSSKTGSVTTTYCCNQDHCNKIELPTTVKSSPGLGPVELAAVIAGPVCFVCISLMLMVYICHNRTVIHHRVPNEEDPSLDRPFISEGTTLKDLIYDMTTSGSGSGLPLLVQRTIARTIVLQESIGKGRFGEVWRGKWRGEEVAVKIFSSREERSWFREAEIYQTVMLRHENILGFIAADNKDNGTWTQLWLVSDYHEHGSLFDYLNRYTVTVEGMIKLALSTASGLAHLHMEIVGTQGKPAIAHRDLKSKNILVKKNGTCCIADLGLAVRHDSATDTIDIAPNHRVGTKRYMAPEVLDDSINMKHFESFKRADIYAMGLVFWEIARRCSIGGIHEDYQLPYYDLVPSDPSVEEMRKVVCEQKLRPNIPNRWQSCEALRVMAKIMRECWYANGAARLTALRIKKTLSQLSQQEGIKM
Chain of Serine/threonine-protein kinase Sgk1 (Homo sapiens) (O00141 whole entry): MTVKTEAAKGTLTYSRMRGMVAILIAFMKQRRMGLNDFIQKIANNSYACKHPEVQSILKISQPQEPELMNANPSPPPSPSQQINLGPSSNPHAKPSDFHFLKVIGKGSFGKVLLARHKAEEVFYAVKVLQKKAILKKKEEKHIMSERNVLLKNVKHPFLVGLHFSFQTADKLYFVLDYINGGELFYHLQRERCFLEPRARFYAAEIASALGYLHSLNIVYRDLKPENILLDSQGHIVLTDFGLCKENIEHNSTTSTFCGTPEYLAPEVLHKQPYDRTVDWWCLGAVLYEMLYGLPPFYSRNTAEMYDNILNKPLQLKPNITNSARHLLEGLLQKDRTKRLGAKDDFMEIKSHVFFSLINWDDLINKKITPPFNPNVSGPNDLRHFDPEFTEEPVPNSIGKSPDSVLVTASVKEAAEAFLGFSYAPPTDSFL
Chain of Casein kinase I isoform alpha (Homo sapiens) (P48729 whole entry, looked up, canonical isoform): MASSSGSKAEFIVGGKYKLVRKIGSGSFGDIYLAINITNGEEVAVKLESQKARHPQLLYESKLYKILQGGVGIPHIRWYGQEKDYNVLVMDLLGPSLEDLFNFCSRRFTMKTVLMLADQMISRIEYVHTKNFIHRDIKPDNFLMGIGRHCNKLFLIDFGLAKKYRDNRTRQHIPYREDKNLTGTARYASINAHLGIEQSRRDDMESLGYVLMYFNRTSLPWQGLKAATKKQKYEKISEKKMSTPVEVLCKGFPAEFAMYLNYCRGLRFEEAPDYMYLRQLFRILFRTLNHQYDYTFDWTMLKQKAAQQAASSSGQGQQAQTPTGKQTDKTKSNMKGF
Chain of Bone morphogenetic protein receptor type-1A (Homo sapiens) (P36894 whole entry, the tested form may be a part): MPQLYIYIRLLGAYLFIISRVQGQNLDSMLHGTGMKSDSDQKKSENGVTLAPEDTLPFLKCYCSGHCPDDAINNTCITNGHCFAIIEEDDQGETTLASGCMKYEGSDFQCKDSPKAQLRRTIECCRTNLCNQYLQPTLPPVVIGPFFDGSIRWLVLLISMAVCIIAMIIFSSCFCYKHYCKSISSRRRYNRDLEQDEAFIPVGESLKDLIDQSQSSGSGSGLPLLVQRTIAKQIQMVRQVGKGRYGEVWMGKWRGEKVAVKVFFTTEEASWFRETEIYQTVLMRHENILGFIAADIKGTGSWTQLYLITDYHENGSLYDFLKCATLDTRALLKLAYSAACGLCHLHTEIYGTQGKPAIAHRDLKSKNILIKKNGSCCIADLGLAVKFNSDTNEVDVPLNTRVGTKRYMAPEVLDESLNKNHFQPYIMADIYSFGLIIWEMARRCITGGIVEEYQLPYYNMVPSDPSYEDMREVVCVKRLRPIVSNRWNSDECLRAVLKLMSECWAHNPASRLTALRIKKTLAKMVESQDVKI

On to `COc1ccccc1-n1c(-c2cc(O)ccc2C)cn2c3c(=O)[nH]c(=O)n(C)c3nc12`, for which the Activity was 51% in assay [1]; 62% in [2]; 53% in assay [3]; 89% in [4]; 70% in assay [5]; 96% in assay [6]. Also, the Activity in [7] was 96%; in [8], 93%; in assay [9], 75%; in assay [10], 93%; in [11], 8.6%; in [12], 101%. The Activity in assay [13] worked out at 95%; in [14], 104%; in [15] it was 3.6%; in assay [16], 94%.
With `COc1ccccc1-n1c(-c2ccccc2C)cn2c3c(=O)[nH]c(=O)n(C)c3nc12`, the Activity in assay [17] is 52%; in assay [18], 124%; in [19] it was 93%; in assay [20], 94%; in [21] it was 109%; in [22], 109%. In addition, the Activity in assay [23] was 97%; in assay [24] it was 106%; in [25] it was 97%; in [26], 93%; in assay [27], 96%.
